Source: PubChem BioAssay (several laboratories)
In the library only some 1.4% were active in any assay of this set; here they are far more common.
FXIa inh 1536 = human FXIa protease inhibitors, primary screen, biochemical, 1536-well | Coagulation factor XI (Homo sapiens), P03951 | purified FXIa, Boc-Glu-Ala-Arg-AMC fluorogenic substrate | inhibition, % at 5 µM | hit rate 0.14% among 220,000 | AID 798, 2007;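 active means inhibition of at least 40%; inactive means inhibition below 40%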;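 further: fluorescence of freed AMC excited at 355 nm; 0% = enzyme without compound and 100% = no enzyme blank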
thrombin 1536 = human alpha-thrombin inhibitors, primary screen, counter-screen for coagulation protease inhibitor project, biochemical, 1536-well, fluorogenic AMC substrate; hit rate 0.26% among 220,000; Prothrombin (Homo sapiens), P00734; Boc-VPR-AMC fluorogenic substrate cleavage; AID 1046, 2008; inhibition, % at 5 µM;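 active means inhibition at or above 40%; inactive means inhibition below 40%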;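 further: 0% = enzyme with no compound and 100% = wells without enzyme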
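System: human alpha-thrombin protein; Compound dosing: one concentration per compound, 5 µM, with 0.2% DMSO; Timing: reaction at room temperature; Technique: AMC fluorescence, 355/460 nm; Controls: enzyme without compound as high, wells lacking enzyme as low.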
m-calpain inh = inhibitors of pig calpain II, primary screen, biochemical, fluorogenic peptide substrate, 1536-well | AID 1236, 2008 | purified calpain II, 30 min | hit rate 0.37% among 220,000 | inhibition, % at 16 µM;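 active means inhibition above about 50%, limit read from the data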
hK5 inh = human KLK5 protease inhibitors, primary screen, biochemical, 1536-well; Kallikrein-5 (Homo sapiens), Q9Y337; recombinant hK5, fluorogenic AMC substrate cleavage; inhibition, % at 5 µM; hit rate 0.59% among 210,000;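 active means inhibition of 40% or more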;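 further: 0% = enzyme controls without compound and 100% = no-enzyme blanks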
FXIIa inh = human FXIIa protease inhibitors, primary screen, biochemical, 1536-well. Coagulation factor XII (Homo sapiens), P00748. purified FXIIa, Boc-QGR-AMC fluorogenic substrate, 2 h. inhibition, % at 5 µM. hit rate 0.3% among 220,000. AID 800, 2007; in the data active means inhibition above about 40%;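 further: 0% = enzyme with no compound and 100% = blank without enzyme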
Target sequence (P00748 20-372 limits assumed): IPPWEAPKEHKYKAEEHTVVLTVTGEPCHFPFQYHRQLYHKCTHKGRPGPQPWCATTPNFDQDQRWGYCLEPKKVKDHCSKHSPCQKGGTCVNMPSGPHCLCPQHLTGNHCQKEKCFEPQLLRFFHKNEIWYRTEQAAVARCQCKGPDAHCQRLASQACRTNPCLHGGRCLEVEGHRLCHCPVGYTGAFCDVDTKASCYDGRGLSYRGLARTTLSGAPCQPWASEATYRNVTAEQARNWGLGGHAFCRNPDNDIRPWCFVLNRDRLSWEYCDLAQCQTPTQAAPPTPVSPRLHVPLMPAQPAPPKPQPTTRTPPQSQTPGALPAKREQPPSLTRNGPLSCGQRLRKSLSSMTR
Target sequence (P00748 373-615 limits assumed): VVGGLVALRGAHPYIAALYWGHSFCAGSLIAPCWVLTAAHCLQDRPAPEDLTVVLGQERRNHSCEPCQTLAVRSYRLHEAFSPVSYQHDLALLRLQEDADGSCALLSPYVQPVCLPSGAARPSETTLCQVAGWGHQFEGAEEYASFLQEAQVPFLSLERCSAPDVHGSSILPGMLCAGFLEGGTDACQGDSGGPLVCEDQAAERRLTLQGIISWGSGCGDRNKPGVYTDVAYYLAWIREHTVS
An asterisk follows results filed as active; · = no result shown.

SMILES	FXIa inh 1536	thrombin 1536	m-calpain inh	hK5 inh	FXIIa inh
CC(C(=O)c1c[nH]c2ccccc12)N1CCN(C(=O)c2ccco2)CC1 (stereo not drawn)	6.1	0.5	6.3	3.2	12.7
O=C1NC(=O)N(Cc2ccc(F)cc2)C(=O)/C1=C/c1cccs1	-5.8	1.1	-2.5	-16.0	1.1
CC(=NCCO)c1c(O)n(C2CCCCC2)c(=O)[nH]c1=O	3.2	3.4	-12.5	-23.1	21.3
Cc1ccc2c(c1)C1CN(C)CCC1N2C(=O)c1cn(-c2ccccc2)nc1-c1ccccc1 (stereo not drawn)	-6.1	79.9*	2.2	-4.9	7.8
CN(C(=O)Oc1ccc(Cl)c2cccnc12)c1ccccc1	5.3	-0.6	-16.6	-18.1	10.8
CCc1c(C)nc(N)nc1N1N=C1SCC#N	31.5	-0.2	15.2	6.7	58.3*
CN(C)S(=O)(=O)c1cc(NC(=O)COC(=O)Cc2ccccc2)ccc1Cl	3.4	-0.9	26.5	3.8	3.5
O=C(c1ccccc1)c1cn(CC(=O)N2CCCc3ccccc32)c2ccccc12	5.3	-7.8	56.2*	-13.4	13.7
CCCCN1C(=O)NC(=O)C2(Cc3c(nc4ccccn4c3=O)N3CCc4ccccc4C32)C1=O (stereo not drawn)	4.7	44.8*	-22.9	-0.9	10.0
Clc1ccc2c(N3CCNCC3)ccnc2c1	10.2	22.8	12.8	41.2*	20.9
Cc1cccc(OP(=O)(NCc2ccccc2)Oc2cccc(C)c2)c1	-3.9	-9.5	19.3	4.4	-0.1
CCCCC/C=C\C/C=C\C/C=C\C/C=C\CCCC(=O)Nc1ccc(O)cc1	·	·	63.2*	·	·
O=P(C(c1c[nH]c2ccccc12)N1CCOCC1)(N1CCOCC1)N1CCOCC1 (stereo not drawn)	-4.5	1.0	19.6	42.9*	6.3
O=c1c2ccccc2[se]n1-c1ccccc1	-5.2	-3.4	18.7	-13.3	3.0
COC(=O)c1ccc(NC(=O)CSc2nc3ccc(N4C(=O)C5C6C=CC(C6)C5C4=O)cc3s2)cc1 (stereo not drawn)	-1.8	-9.7	-28.6	6.0	0.5
Cc1nnc(SCc2nc3ccccc3c(=O)n2-c2ccccc2Cl)n1N	-3.6	-4.6	-30.8	-8.3	12.8
Cc1cc(N2CCCC2)ccc1C=C(C#N)C#N	31.3	-9.3	22.8	48.3*	36.2
Cc1nc2ccccc2n1C1CCN(Cc2nnnn2CCc2ccccc2)CC1	-13.5	-4.1	7.6	-1.9	42.9*
CC[C@]12C=CCN3CCC4(c5cc(Br)c(OC)cc5N(C)C4[C@@](O)(C(=O)OC)[C@@H]1OC(C)=O)C32 (stereo partly drawn)	21.3	27.7	19.0	43.2*	28.0
CCc1ccc(-c2nn(Cc3ccccc3)cc2C=O)cc1	3.0	-13.4	23.4	23.5	16.4
Cc1cc(C)nc(-n2c(C)nc3cc(Cl)ccc3c2=O)c1	-1.2	-9.1	-20.4	-2.5	6.5
CNC(=O)Oc1cccc2ccccc12	17.9	21.7	2.6	42.5*	27.6
OC1(c2ccccc2F)CC2CCC(C1)N2CCN1CCOCC1 (stereo not drawn)	32.9	22.6	8.1	55.2*	-162.2
Cc1ccc(C2C(S(C)(=O)=O)=C(O)C(=O)N2c2ccccc2)cc1 (stereo not drawn) (tested in a mixture with another compound)	2.4	-0.2	18.4	44.2*	17.4
CN(C(=O)Oc1cccc2cccnc12)c1ccccc1	14.3	16.2	9.2	22.0	44.3*
SMILES	FXIa inh 1536	thrombin 1536	m-calpain inh	hK5 inh	FXIIa inh
O=C1NC(=S)N(C2CC2)C(=O)/C1=C/c1ccc2c(c1)CCN2CCCCl	14.8	25.2	-21.1	20.6	42.7*
O=C1C2CCN(CC2)C12CC2c1ccc(C(F)(F)F)cc1 (stereo not drawn)	3.8	-2.1	5.2	1.4	6.5
C(#CCN1CCOCC1)COCc1ccccc1	2.1	-1.5	-29.2	-7.8	-0.7
CN1C(=O)C(Cc2cccs2)C(=O)N(C)C1=O	3.5	5.0	-8.2	-18.5	15.5
CSc1ccccc1C(=O)C1CCCN(Cc2ccncc2)C1 (stereo not drawn)	-0.9	-0.4	-3.5	·	6.8
CCN1C(=O)/C(=C/c2ccc3c(c2)CCN3CCCCl)C(=O)NC1=S	-1.3	-1.4	-56.6	-60.3	0.6
CN1CCN(c2ncnc(Cl)c2N)CC1	30.4	1.1	6.1	33.0	102.5*
OCC#CC[N+]1(CC#Cc2ccccc2)CCOCC1	32.6	36.1	0.7	77.7*	30.4
COC(=O)c1c(C)[nH]c(C(=O)C(C)[N+]23CCN(CC2)CC3)c1C (stereo not drawn)	-9.7	-11.6	5.6	-7.6	-2.2
CC1CCCN(CC(=O)N2CCCc3ccccc32)C1 (stereo not drawn)	2.0	27.6	24.2	86.9*	18.8
O=C(COC(=O)c1cccc(O)c1)Nc1ccc(Cl)cc1C(=O)c1ccccc1	29.9	-13.9	52.6*	-10.6	29.3
O=C(O)c1ccc(N=Cc2c(O)n(Cc3ccc(F)cc3)c(=O)[nH]c2=O)cc1	31.0	32.0	18.6	29.8	41.0*
O=C(C1CC(c2ccc(Cl)c(Cl)c2)=NO1)N1CCC2(CC1)OCCO2 (stereo not drawn)	1.9	6.9	-0.9	5.8	47.9*
COc1cccc(CCNCc2ccc(SC)cc2)c1	2.5	-4.5	12.9	-1.7	8.9
O=C1NC(=O)N(Cc2ccccc2Cl)C(=O)/C1=C/c1cccs1	29.3	10.9	-8.0	49.9*	39.2
OC1(CN2CCOCC2)C2CC3CC(C2)CC1C3 (stereo not drawn)	3.7	2.6	-10.1	3.6	6.8
Cc1cc(N2CCCCC2)ccc1C=C1C(=O)N(C)C(=S)N(C)C1=O	22.7	4.3	32.1	-21.0	27.6
COc1c2c(cc3c1OCO3)CC[N+](C)=C2	-1.2	-1.3	22.4	-1.1	4.6
Cc1ccccc1-n1c(C)nc2ccccc2c1=O	36.3	7.9	25.6	23.7	25.1
COc1ccc(C(=O)CN2CCOCC2)cc1F	5.7	-2.1	21.3	6.6	-7.4
CC(=NCc1ccco1)c1c(O)n(-c2ccc(C)cc2)c(=O)[nH]c1=O	-1.3	-2.9	-0.2	-3.3	5.0
Cc1nc2ccccc2c(=O)n1-c1cc(F)ccc1F	4.1	·	-12.4	-0.2	3.0
O=C1NC(=O)C(Cc2cccs2)C(=O)N1	2.6	2.3	6.3	78.2*	27.4
CCC(=O)c1c(O)n(C2CCCCCC2)c(=O)[nH]c1=O	-3.0	23.9	18.5	46.3*	20.4
COc1cc2c(cc1/C=C/[N+](=O)[O-])OCO2	41.6*	16.5	18.4	40.3*	39.0
COC(=O)c1ccccc1-n1c(C)nc2ccccc2c1=O	3.5	28.4	9.9	81.8*	16.7
O=C(C1CC(c2ccc(F)cc2)=NO1)N1CCC2(CC1)OCCO2 (stereo not drawn)	-9.8	-2.8	-32.4	-2.9	-3.1
